Data as given in ChEMBL document CHEMBL5104207, “Synthesis, biological evaluation and computational studies of pyrazole derivatives as Mycobacterium tuberculosis CYP121A1 inhibitors” (RSC Med Chem, 2022).
Converted amounts (≈) assume the structure as drawn.

Test system: Mycobacterium tuberculosis
Assay: Antimycobacterial activity against Mycobacterium tuberculosis H37Rv assessed as inhibition of bacterial growth for 5 weeks by spot culture growth inhibition assay
Assay type: functional
Settings: 840 h
In short: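 M. tuberculosis H37Rv grown shaking at 37 °C in 7H9 with 0.5% glycerol, 10% OADC and 0.025% Tween 80 to OD 1, then diluted 1:100 and 2 µL spotted. Wells hold 7H10 agar with 0.5% glycerol and 10% OADC plus compound, two-fold serial dilutions in DMSO from 150 μg mL-1. Plates used within 24 h. Incubated 37 °C for five weeks, then MIC90 recorded.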

**Q.** How did the MIC90 turn out when CC(C)Oc1ccc(-c2nn(-c3ccc(Cl)cc3)cc2Cn2ccnc2)cc1 was run?
**A.** Its MIC90 is 15.3 µM (≈ 6.01 µg/mL).
